Reference: ChEMBL document CHEMBL4229498 (Bioorg Med Chem, 2018)
pEC50, pKi: −log10 of the molar value.

Columns and labels:
[1] = Drug transport across apical to basolateral side in MDCK cells expressing MDR1 at 10 uM after 1 hr by mass spectrometer; type: ADME, cell-based, Canis lupus familiaris; settings: dog
Outline: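 MDCK-mdr1 cells (human MDR1-transfected) were grown 4 days to confluence on Transwell-type filters in DMEM/F12 with 10% FBS and antibiotics. Compound was added apically at 10 µM in HBSS with 25 mM D-glucose, HEPES-buffered to pH 7.4, and incubated 1 h at 37 °C. Apical and basal samples were collected, and results are given as % transported apical to basal.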

Cannabinoid receptor 1 [2] = biological target: T1, Cannabinoid receptor 1 (Homo sapiens, UniProt P21554); test: Displacement of [3H]-CP55940 from human CB1 receptor expressed in CHO cell membranes after 1 hr by liquid scintillation spectrometry
T1 sequence (P21554 whole entry): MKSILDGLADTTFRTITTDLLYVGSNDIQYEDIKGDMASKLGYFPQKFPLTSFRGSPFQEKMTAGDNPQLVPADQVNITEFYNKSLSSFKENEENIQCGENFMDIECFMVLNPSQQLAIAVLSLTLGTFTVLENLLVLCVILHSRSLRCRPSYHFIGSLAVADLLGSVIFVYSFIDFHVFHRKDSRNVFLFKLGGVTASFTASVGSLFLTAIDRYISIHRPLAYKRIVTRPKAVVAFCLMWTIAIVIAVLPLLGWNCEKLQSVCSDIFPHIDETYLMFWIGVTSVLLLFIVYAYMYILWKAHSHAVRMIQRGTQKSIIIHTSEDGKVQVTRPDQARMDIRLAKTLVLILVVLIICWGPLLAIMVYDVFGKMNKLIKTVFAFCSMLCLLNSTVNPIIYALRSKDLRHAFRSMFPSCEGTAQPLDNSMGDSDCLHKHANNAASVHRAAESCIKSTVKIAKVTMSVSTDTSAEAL

Cannabinoid receptor 2 = Cannabinoid receptor 2 (Homo sapiens, UniProt P34972); test: Displacement of [3H]-CP55940 from human CB2 receptor expressed in CHO cell membranes after 1 hr by liquid scintillation spectrometry
Chain of Cannabinoid receptor 2 (P34972 whole entry): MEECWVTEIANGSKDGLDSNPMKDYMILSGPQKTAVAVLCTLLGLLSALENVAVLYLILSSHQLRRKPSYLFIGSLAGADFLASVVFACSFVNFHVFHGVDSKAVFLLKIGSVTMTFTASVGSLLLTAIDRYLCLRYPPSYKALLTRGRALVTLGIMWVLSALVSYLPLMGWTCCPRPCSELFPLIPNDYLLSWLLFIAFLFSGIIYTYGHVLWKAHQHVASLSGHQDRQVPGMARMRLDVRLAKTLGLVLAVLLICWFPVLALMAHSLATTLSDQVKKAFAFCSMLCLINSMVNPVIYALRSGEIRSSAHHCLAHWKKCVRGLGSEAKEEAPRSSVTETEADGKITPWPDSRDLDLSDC

[3] = Half life in C57BL6 mouse at […], po administered in cassette format; type: ADME, organism-based; settings: in vivo
[4] = Tmax in C57BL6 mouse plasma at […], po administered in cassette format; type: ADME, organism-based
[5] = Cmax in C57BL6 mouse plasma at […], po administered in cassette format; type: ADME, organism-based; design: dose 2.5 mg/kg, route oral
[6] = Ratio of drug level in brain to plasma in C57BL6 mouse at […], po administered in cassette format; type: ADME, organism-based
Cannabinoid receptor 1 [7] = biological target: T1, Cannabinoid receptor 1; type: functional, cell-based, HEK293
Cannabinoid receptor 1 [8] = biological target: T1, Cannabinoid receptor 1; settings: HEK293

Row | Compound | Drug transport [1] | pKi (Cannabinoid receptor 1 [2]) | pKi (Cannabinoid receptor 2) | further results
1 | O=C(Nc1ccc(F)cc1)N1CCN(c2ncnc3c2nc(-c2ccccc2Cl)n3-c2ccc(Cl)cc2)CC1 | 0% |  |  | 
2 | O=S(=O)(CCC(F)(F)F)N1CCN(c2ncnc3c2nc(-c2ccccc2Cl)n3-c2ccc(Cl)cc2)CC1 |  | 8.92 | 6.30 | 
3 | O=S(=O)(CC1CCOCC1)N1CCN(c2ncnc3c2nc(-c2ccccc2Cl)n3-c2ccc(Cl)cc2)CC1 | 9% | 8.52 | 5.52 | 
4 | O=C(Nc1ccccc1F)N1CCN(c2ncnc3c2nc(-c2ccccc2Cl)n3-c2ccc(Cl)cc2)CC1 | 5% |  |  | 
5 | O=C(NS(=O)(=O)c1ccccc1F)N1CCN(c2ncnc3c2nc(-c2ccccc2Cl)n3-c2ccc(Cl)cc2)CC1 |  | 6.60 |  | 
6 | O=C(N1CCN(c2ncnc3c2nc(-c2ccccc2Cl)n3-c2ccc(Cl)cc2)CC1)C(F)(F)F |  |  | 6.89 | 
7 | O=C(Nc1ccccc1)N1CCN(c2ncnc3c2nc(-c2ccccc2Cl)n3-c2ccc(Cl)cc2)CC1 | 1% |  |  | 
8 | CC(C)S(=O)(=O)N1CCN(c2ncnc3c2nc(-c2ccccc2Cl)n3-c2ccc(Cl)cc2)CC1 | 11% |  |  | 
9 | O=C(Nc1ccc(OC(F)F)nc1)N1CCN(c2ncnc3c2nc(-c2ccccc2Cl)n3-c2ccc(Cl)cc2)CC1 | 1.1% |  | < 5.00 | half-life [3]: 6.1 h; Tmax [4]: 4 h; Cmax [5]: 500 ng/mL; BPR [6]: 0.18; pEC50 (Cannabinoid receptor 1 [7]): 6.23
10 | CCCCC(=O)N1CCN(c2ncnc3c2nc(-c2ccccc2Cl)n3-c2ccc(Cl)cc2)CC1 | 0% | 8.22 |  | 
11 | CCCS(=O)(=O)N1CCN(c2ncnc3c2nc(-c2ccccc2Cl)n3-c2ccc(Cl)cc2)CC1 | 6% |  |  | 
12 | CC(C)CS(=O)(=O)N1CCN(c2ncnc3c2nc(-c2ccccc2Cl)n3-c2ccc(Cl)cc2)CC1 | 0% |  | 5.55 | 
13 | O=S(=O)(CC1CCCCC1)N1CCN(c2ncnc3c2nc(-c2ccccc2Cl)n3-c2ccc(Cl)cc2)CC1 |  | 8.77 | 7.04 | 
14 | O=C(C1CCSCC1)N1CCN(c2ncnc3c2nc(-c2ccccc2Cl)n3-c2ccc(Cl)cc2)CC1 |  |  | 6.28 | 
15 | O=C(CN1CCCCC1)N1CCN(c2ncnc3c2nc(-c2ccccc2Cl)n3-c2ccc(Cl)cc2)CC1 | 5% | 7.68 | 5.30 | 
16 | O=C(OC1CCC1)N1CCN(c2ncnc3c2nc(-c2ccccc2Cl)n3-c2ccc(Cl)cc2)CC1 |  | 8.52 | 5.47 | 
17 | CC(C)(C)CC(=O)N1CCN(c2ncnc3c2nc(-c2ccccc2Cl)n3-c2ccc(Cl)cc2)CC1 |  | 8.70 | 5.30 | 

Row | Compound | Drug transport [1] | pKi (Cannabinoid receptor 1 [2]) | pKi (Cannabinoid receptor 2) | further results
18 | O=C(NC1CCCC1)N1CCN(c2ncnc3c2nc(-c2ccccc2Cl)n3-c2ccc(Cl)cc2)CC1 | 3% |  |  | 
19 | CCOCC(=O)N1CCN(c2ncnc3c2nc(-c2ccccc2Cl)n3-c2ccc(Cl)cc2)CC1 |  | 7.96 | < 5.00 | 
20 | CS(=O)(=O)N1CCN(c2ncnc3c2nc(-c2ccccc2Cl)n3-c2ccc(Cl)cc2)CC1 | 14% | 7.62 | 5.77 | 
21 | O=C(OCC1CCC1)N1CCN(c2ncnc3c2nc(-c2ccccc2Cl)n3-c2ccc(Cl)cc2)CC1 | 0% | 8.52 | 5.34 | Ke (Cannabinoid receptor 1 [8]): 12 nM
22 | CC(C(=O)N1CCN(c2ncnc3c2nc(-c2ccccc2Cl)n3-c2ccc(Cl)cc2)CC1)c1ccccc1 (stereo not given) |  | 8.52 | 6.25 | 
23 | O=C(Nc1ccccn1)N1CCN(c2ncnc3c2nc(-c2ccccc2Cl)n3-c2ccc(Cl)cc2)CC1 | 1.2% |  |  | 
24 | O=C(CC1CCCC1)N1CCN(c2ncnc3c2nc(-c2ccccc2Cl)n3-c2ccc(Cl)cc2)CC1 |  | 9.40 | < 5.00 | 
25 | O=C(N1CCCC1)N1CCN(c2ncnc3c2nc(-c2ccccc2Cl)n3-c2ccc(Cl)cc2)CC1 |  | 7.89 |  | 
26 | N=C(Nc1ccc(F)cc1)N1CCN(c2ncnc3c2nc(-c2ccccc2Cl)n3-c2ccc(Cl)cc2)CC1 | 0.4% |  |  | 
27 | CCS(=O)(=O)N1CCN(c2ncnc3c2nc(-c2ccccc2Cl)n3-c2ccc(Cl)cc2)CC1 | 18% | 8.52 |  | 
28 | O=C(Nc1ccc(F)c(F)c1)N1CCN(c2ncnc3c2nc(-c2ccccc2Cl)n3-c2ccc(Cl)cc2)CC1 | 0% |  |  | 
29 | O=C(C1COc2ccccc2O1)N1CCN(c2ncnc3c2nc(-c2ccccc2Cl)n3-c2ccc(Cl)cc2)CC1 (stereo not given) | 0% | 8.30 |  | 
30 | O=C(Nc1ccc(F)cc1F)N1CCN(c2ncnc3c2nc(-c2ccccc2Cl)n3-c2ccc(Cl)cc2)CC1 | 1.4% | 8.30 |  | 
31 | CC(C)(C)OC(=O)N1CCN(c2ncnc3c2nc(-c2ccccc2Cl)n3-c2ccc(Cl)cc2)CC1 | 3% | 8.30 | 5.47 | 
32 | CCCCS(=O)(=O)N1CCN(c2ncnc3c2nc(-c2ccccc2Cl)n3-c2ccc(Cl)cc2)CC1 | 5% |  |  | 
33 | O=C(CC1CCOC1)N1CCN(c2ncnc3c2nc(-c2ccccc2Cl)n3-c2ccc(Cl)cc2)CC1 (stereo not given) |  | 8.10 | 5.52 | 
34 | O=S(=O)(C1CC1)N1CCN(c2ncnc3c2nc(-c2ccccc2Cl)n3-c2ccc(Cl)cc2)CC1 | 4% | 8.30 |  | 
